# The list is not random: actives were taken first. Their share in the collection is about 3.5%.
# RGS4 block = human RGS4 inhibition; HEK293 M3R/RGS4 inducible, Fluo-4 calcium flux; active compounds read high; triggered by carbachol at its EC20; B-score at 10 µM; hit rate 0.45% among 310,000; P49798; AID 463165;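 active = B-score, a plate-corrected calcium signal, over three deviations above library mean, with baseline fluorescence within five deviations of library mean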;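 also: RGS4 expression induced by doxycycline in cells with stable M3 receptor; B-score is computed from the integrated fluorescence ratio over baseline after carbachol; higher B-score means a larger calcium signal and so more RGS4 inhibition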
# Target sequence (P49798 whole entry, looked up): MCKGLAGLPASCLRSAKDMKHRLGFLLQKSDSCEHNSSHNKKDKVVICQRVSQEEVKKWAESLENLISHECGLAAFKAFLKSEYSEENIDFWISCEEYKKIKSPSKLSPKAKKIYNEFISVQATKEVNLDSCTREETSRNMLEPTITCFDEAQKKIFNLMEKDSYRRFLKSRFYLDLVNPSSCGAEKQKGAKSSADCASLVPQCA
# RGS4 pot = RGS4 potentiation or activation. HEK293 M3R/inducible RGS4, carbachol calcium flux Fluo4; active compounds read low. B-score at 10 µM. hit rate 0.92% among 310,000. AID 463111;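 active = B-score of the integrated calcium signal more than 4 SD below the library mean, with starting fluorescence not abnormally high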;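 also: negative B-score means reduced calcium response which marks RGS4 activation or potentiation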
#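 Detection: kinetic calcium fluorescence imaging with Fluo4-AM dye, 2 µM / Material: HEK293 cells with stable M3R and inducible RGS4 / Schedule: recording 10 s baseline at 1 Hz, 100 s post-agonist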
# MrgX1 ag = agonists of human MrgX1 receptor; Q96LB2; B-score at 10 µM; MrgX1-HEK293 cells, Fluo-4 calcium fluorescence, agonist mode; active compounds read high; hit rate 0.44% among 310,000;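 active = calcium response B-score plate-corrected fluorescence ratio at least 3 library SD, with starting fluorescence B-score inside 5 SD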
# Target sequence (Q96LB2 whole entry, looked up): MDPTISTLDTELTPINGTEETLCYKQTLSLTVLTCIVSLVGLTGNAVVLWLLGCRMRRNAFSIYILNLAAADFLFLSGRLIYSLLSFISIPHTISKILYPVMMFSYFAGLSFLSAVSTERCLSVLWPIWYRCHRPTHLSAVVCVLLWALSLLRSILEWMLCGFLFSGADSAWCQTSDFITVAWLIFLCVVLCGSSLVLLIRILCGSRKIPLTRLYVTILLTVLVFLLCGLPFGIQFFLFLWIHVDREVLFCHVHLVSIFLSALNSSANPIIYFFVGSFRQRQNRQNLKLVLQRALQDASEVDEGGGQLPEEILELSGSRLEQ
#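 Assay system: MrgX1-expressing HEK293 cells / Amount: fifteen thousand cells per well / Doses: test compound in the initial addition of three / Timing: cells plated overnight, dye loaded 0.5 h 37 °C, 0.5 h room temperature / Technique: kinetic calcium dye fluorescence, Fluo-4 NW / Control set: positive and negative controls per plate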
# MrgX1 antag = human MrgX1 receptor antagonism, primary screen | Q96LB2 | B-score at 10 µM | MRGX1-HEK293 calcium flux, Fluo-4, BAM8-22 antagonism; active compounds read low | hit rate 1.3% among 310,000;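 active = calcium-response B-score plate-corrected more than 3 library SD below zero, starting fluorescence within 5 deviations, no agonist response on first addition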;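 also: peak minus trough fluorescence over baseline after final BAM8-22 challenge near maximal dose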
# MrgX1 PAM = human MrgX1 positive allosteric modulation, primary screen; Q96LB2; MrgX1-HEK293, Fluo-4 calcium flux, FDSS; active compounds read high; B-score at 10 µM; hit rate 0.63% among 310,000; AID 588675;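 active = plate-corrected calcium response at least 3 library SD above typical, normal starting fluorescence, not activating the receptor alone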;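 also: compound read alongside a low EC10 to EC30 dose of BAM8-22 agonist; peak minus trough fluorescence over baseline measured at the second addition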
# RGS4 inh valid = RGS4 inhibitor validation; shares compounds with RGS4 block; HEK293 M3R/RGS4, carbachol calcium Fluo-4 fluorescence; carbachol added at its EC20; 0 = buffer wells, 100 = carbachol control; calcium response, % at 10 µM; hit rate 65% among 1,700; AID 492999;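 active = duplicate-averaged calcium response above the buffer-only control mean plus 5 SD of those controls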;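 also: integrated fluorescence ratio F max minus min over baseline F0; higher response in RGS4-induced cells means RGS4 inhibition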
# RGS4 uninduced = non-induced cell nonspecific activity of RGS4 inhibitors; shares compounds with RGS4 block; HEK293 M3R non-induced, carbachol calcium Fluo-4; submaximal (EC20) carbachol stimulus; buffer wells 0%, carbachol control wells 100%; activity (percent), % at 10 µM; hit rate 20% among 1,900; AID 493000; call rule not given here;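 also: RGS4 induction absent so cells express M3R without RGS4; higher means more calcium signal and flags a non-specific hit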
# M3R basal Ca ctr = second RGS4 inhibitor counter-screen in uninduced cells lacking carbachol; shares compounds with RGS4 block; calcium response (agonist-mode artifact), % at 10 µM; HEK293 M3R/RGS4 non-induced, Fluo-4 calcium, no carbachol; normalised: buffer wells 0%, carbachol wells 100%; hit rate 22% among 1,900; AID 493001;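 active = duplicate-averaged calcium rise in uninduced cells above buffer wells' mean plus 5 SD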
# * = called active by the depositor; i = inactive; nt = no result shown.
SMILES,RGS4 block,RGS4 pot,MrgX1 ag,MrgX1 antag,MrgX1 PAM,RGS4 inh valid,RGS4 uninduced,M3R basal Ca ctr
O=C(CN(C(=O)CNS(=O)(=O)c1ccc(F)cc1)c1ccccc1)NCc1ccco1,i,i,i,i,i,i,i,i
CCOC(=O)c1cc(-c2csc(Nc3c(C)cc(C)cc3C)n2)on1,i,i,i,i,i,nt,nt,nt
COc1cccc(-c2nc(C=O)cs2)c1,5*,i,i,i,i,5.0%*,i,i
CCCN(CC(=O)Nc1ccccc1OC)C(=O)c1ccc(=O)[nH]c1,i,i,i,i,i,nt,nt,nt
O=C(Nc1ccccc1C(=O)O)c1ccc(NC(=O)c2ccc(Br)o2)cc1,i,i,i,i,i,nt,nt,nt
COc1ccc(C2=Nn3c(nnc3C3CCCCC3)SC2)cc1OC,11*,i,i,i,i,22%*,49%*,i
COc1ccc2nc(-c3ccco3)c(-c3ccco3)nc2c1,5.8*,i,i,i,i,i,i,32%*
O=C(COC(=O)/C=C/C(=O)OCC(=O)Nc1ccccc1F)Nc1ccccc1F,i,i,i,i,i,nt,nt,nt
Oc1[nH]c2ccc(Br)cc2c1N=Nc1ccc(C(F)(F)F)cn1,i,i,i,i,i,nt,nt,nt
O=C(NCc1ccco1)Nc1ccc2nsnc2c1,6.5*,i,i,i,i,i,i,i
COc1cc(C)ccc1OCc1cc(C(=O)N(Cc2c(C)nn(C)c2C)C2CC2)no1,i,i,i,i,i,nt,nt,nt
O=C(/C=C/c1ccccc1)c1ccc2c(c1)OCO2,i,i,i,i,i,nt,nt,nt
COC(=O)c1ccc(OC)c(OC)c1Cl,5.8*,i,i,i,i,5.5%*,i,i
Cc1[nH]c2ccccc2c1C(=O)CN1C(=O)NC(C)(c2ccc(Cl)cc2Cl)C1=O (stereo unspecified),10*,i,i,i,i,30%*,i,56%*
COc1cc(/C=C2/SC(=O)NC2=O)ccc1OC(=O)c1ccco1,i,i,i,i,i,nt,nt,nt
CCCN1C(=O)c2ccccc2NC1c1ccc(O)c(OCC)c1 (stereo unspecified),i,i,i,i,i,nt,nt,nt
CCCCNC(=S)N(CCO)Cc1cc2cc3c(cc2[nH]c1=O)OCCO3,i,i,i,i,i,i,i,i
C=CCn1c(SCC(=O)Nc2nncs2)nnc1-c1ccco1,i,i,i,i,i,nt,nt,nt
CCCc1nnc2n1N=C(c1ccc(OC)c(OC)c1)CS2,7.4*,i,i,i,i,12%*,28%*,i
O=C(CCS(=O)(=O)c1cccs1)Nc1ccc(C(=O)NC2CCCC2)cc1,i,i,i,i,i,nt,nt,nt
COc1ccc(C(=O)CCN2CCCCCC2)cc1,11*,i,39*,i,i,i,i,28%*
Cc1noc(/C=C/c2cccnc2)c1[N+](=O)[O-],5.7*,i,i,i,i,18%*,i,i
Cc1ccc(Nc2nc(N)nc(CSc3nc4ccccc4s3)n2)cc1,5.1*,i,i,i,i,8.0%*,i,i
Cc1cccc(C)c1NC(=O)CNC(=O)Cn1nc(C)c(C)c(C#N)c1=O,i,i,i,i,i,nt,nt,nt
Cc1cc(C)c2nc(SCC(=O)NNC(=O)c3ccco3)c(C)cc2c1,i,i,i,i,i,nt,nt,nt
SMILES,RGS4 block,RGS4 pot,MrgX1 ag,MrgX1 antag,MrgX1 PAM,RGS4 inh valid,RGS4 uninduced,M3R basal Ca ctr
O=c1oc2ccccc2c(O)c1/C=C1\C=Nc2ccccc21,22*,i,i,i,i,66%*,i,48%*
CCOC(=O)c1c(C)[nH]c(C(=O)CN2C(=O)NC(C)(c3ccc4ccccc4c3)C2=O)c1C (stereo unspecified),5.7*,i,i,i,i,9.0%*,i,i
CC(=O)OC(c1nc2ccccc2c(=O)n1C1CC2(OC1=O)c1ccccc1N1C(=O)C(C)(C)N(O)C12)C(C)C (stereo unspecified),i,i,i,i,i,nt,nt,nt
Cc1ccc(Nc2nc(N)c3ccccc3n2)cc1C,i,i,i,i,i,i,i,i
O=C(N/C(=C\c1cccc([N+](=O)[O-])c1)C(=O)N(CCO)CCO)c1ccco1,i,i,i,i,i,nt,nt,nt
Cc1ccc(Cl)cc1NC(=O)Nn1cnnc1,i,i,i,i,i,nt,nt,nt
Cc1cccc(CCNC(=O)C2CCC(=O)N(Cc3ccccc3F)C2)n1 (stereo unspecified),i,i,i,i,i,nt,nt,nt
CCOC(=O)C(=Cc1cc(=O)c(OC)co1)C(=O)OCC,8*,i,nt,nt,nt,15%*,i,14%*
Cn1ncc2c(N3CCN(c4ccc(Cl)c(Cl)c4)CC3)ncnc21,5.7*,i,i,i,i,9.5%*,i,i
CCOC(=O)c1ccc(N2C(=O)c3n[nH]c(-c4ccco4)c3C2c2ccc([N+](=O)[O-])cc2)cc1 (stereo unspecified),i,i,i,i,i,i,i,i
CCOC(=O)Nc1ccc(=O)n(Cc2c(Cl)cccc2Cl)c1,7.7*,i,i,i,i,36%*,28%*,i
CSc1ccc(S(=O)(=O)NCC(=O)OCC(=O)N(Cc2ccccc2)C(C)C)cc1[N+](=O)[O-],i,i,i,i,i,nt,nt,nt

# Screening results (PubChem BioAssay)
